Experimental data reported in ChEMBL document CHEMBL4689842, “EUbOPEN Chemogenomics Library wave 1” (2021).

System: Fibroblast
Assay: Multiplex assay against human fibroblast
Format: toxicity, cell-based
Method in brief: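 Cells were classed with CellPathfinder machine-learning gating, first as Hoechst high-intensity objects or normal cells, then (normal cells) as healthy, pyknosed or fragmented nuclei, and finally (pyknosed cells) as mitotic or apoptotic. Staining of live cells at seeding used Hoechst33342, BioTracker Green Microtubule Cytoskeleton Dye, MitoTracker Red and Annexin V Alexa Fluor 680, with imaging on a CQ1 microscope at 37°C and 5% CO2 after compound addition. Tubulin, mitochondrial-mass and membrane-permeability phenotypes are per cents of healthy-nucleus cells.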

[1] = 12 h, 1 µM, compound concentration 1 uM, replicate 1
[2] = 12 h, 1 µM, compound concentration 1 uM, replicate 2
[3] = 12 h, 10 µM, compound concentration 10 uM, replicate 1
[4] = 12 h, 10 µM, compound concentration 10 uM, replicate 2
[5] = 24 h, 1 µM, compound concentration 1 uM, replicate 1
[6] = 24 h, 1 µM, compound concentration 1 uM, replicate 2
[7] = 24 h, 10 µM, compound concentration 10 uM, replicate 1
[8] = 24 h, 10 µM, compound concentration 10 uM, replicate 2
[9] = 48 h, 1 µM, compound concentration 1 uM, replicate 1
[10] = 48 h, 1 µM, compound concentration 1 uM, replicate 2
[11] = 48 h, 10 µM, compound concentration 10 uM, replicate 1
[12] = 48 h, 10 µM, compound concentration 10 uM, replicate 2

CN1CCC(=C2c3ccccc3CC(=O)c3sccc32)CC1.O=C(O)/C=C/C(=O)O [KETOTIFEN FUMARATE]
Population Apoptotic (%) [1]: 61% | Population Fragmented Nuclei (%) [1]: 26% | Population Healthy Nuclei (%) [1]: 41% | Population Hoechst High Intensity Objects (%) [1]: 12% | Population Membrane Permeable-Phenotype (%) [1]: 24% | Population Mitochondria Different-Phenotype (%) [1]: 3% | Population Mitotic Cells (%) [1]: 38% | Population Normal (%) [1]: 87% | Population Pyknosed Nuclei (%) [1]: 32% | Population Tubulin-Different-Phenotype (%) [1]: 37% | Total Cell Count [1]: 149 | Population Apoptotic (%) [2]: 75% | Population Fragmented Nuclei (%) [2]: 6% | Population Healthy Nuclei (%) [2]: 87% | Population Hoechst High Intensity Objects (%) [2]: 5% | Population Membrane Permeable-Phenotype (%) [2]: 10% | Population Mitochondria Different-Phenotype (%) [2]: 12% | Population Mitotic Cells (%) [2]: 25% | Population Normal (%) [2]: 94% | Population Pyknosed Nuclei (%) [2]: 6% | Population Tubulin-Different-Phenotype (%) [2]: 9% | Total Cell Count [2]: 56 | Population Apoptotic (%) [3]: 73% | Population Fragmented Nuclei (%) [3]: 21% | Population Healthy Nuclei (%) [3]: 51% | Population Hoechst High Intensity Objects (%) [3]: 16% | Population Membrane Permeable-Phenotype (%) [3]: 6% | Population Mitochondria Different-Phenotype (%) [3]: 23% | Population Mitotic Cells (%) [3]: 26% | Population Normal (%) [3]: 83% | Population Pyknosed Nuclei (%) [3]: 26% | Population Tubulin-Different-Phenotype (%) [3]: 84% | Total Cell Count [3]: 168 | Population Apoptotic (%) [4]: 33% | Population Fragmented Nuclei (%) [4]: 2% | Population Healthy Nuclei (%) [4]: 75% | Population Hoechst High Intensity Objects (%) [4]: 1% | Population Membrane Permeable-Phenotype (%) [4]: 15% | Population Mitochondria Different-Phenotype (%) [4]: 90% | Population Mitotic Cells (%) [4]: 66% | Population Normal (%) [4]: 98% | Population Pyknosed Nuclei (%) [4]: 22% | Population Tubulin-Different-Phenotype (%) [4]: 95% | Total Cell Count [4]: 67 | Population Apoptotic (%) [5]: 63% | Population Fragmented Nuclei (%) [5]: 25% | Population Healthy Nuclei (%) [5]: 45% | Population Hoechst High Intensity Objects (%) [5]: 12% | Population Membrane Permeable-Phenotype (%) [5]: 16% | Population Mitochondria Different-Phenotype (%) [5]: 6% | Population Mitotic Cells (%) [5]: 36% | Population Normal (%) [5]: 88% | Population Pyknosed Nuclei (%) [5]: 28% | Population Tubulin-Different-Phenotype (%) [5]: 38% | Total Cell Count [5]: 150 | Population Apoptotic (%) [6]: 100% | Population Fragmented Nuclei (%) [6]: 8% | Population Healthy Nuclei (%) [6]: 86% | Population Hoechst High Intensity Objects (%) [6]: 7% | Population Membrane Permeable-Phenotype (%) [6]: 9% | Population Mitochondria Different-Phenotype (%) [6]: 10% | Population Mitotic Cells (%) [6]: 0% | Population Normal (%) [6]: 92% | Population Pyknosed Nuclei (%) [6]: 5% | Population Tubulin-Different-Phenotype (%) [6]: 4% | Total Cell Count [6]: 64 | Population Apoptotic (%) [7]: 75% | Population Fragmented Nuclei (%) [7]: 33% | Population Healthy Nuclei (%) [7]: 51% | Population Hoechst High Intensity Objects (%) [7]: 16% | Population Membrane Permeable-Phenotype (%) [7]: 17% | Population Mitochondria Different-Phenotype (%) [7]: 28% | Population Mitotic Cells (%) [7]: 25% | Population Normal (%) [7]: 83% | Population Pyknosed Nuclei (%) [7]: 15% | Population Tubulin-Different-Phenotype (%) [7]: 83% | Total Cell Count [7]: 189 | Population Apoptotic (%) [8]: 59% | Population Fragmented Nuclei (%) [8]: 6% | Population Healthy Nuclei (%) [8]: 66% | Population Hoechst High Intensity Objects (%) [8]: 2% | Population Membrane Permeable-Phenotype (%) [8]: 22% | Population Mitochondria Different-Phenotype (%) [8]: 98% | Population Mitotic Cells (%) [8]: 40% | Population Normal (%) [8]: 97% | Population Pyknosed Nuclei (%) [8]: 27% | Population Tubulin-Different-Phenotype (%) [8]: 88% | Total Cell Count [8]: 80 | Population Apoptotic (%) [9]: 61% | Population Fragmented Nuclei (%) [9]: 34% | Population Healthy Nuclei (%) [9]: 52% | Population Hoechst High Intensity Objects (%) [9]: 16% | Population Membrane Permeable-Phenotype (%) [9]: 20% | Population Mitochondria Different-Phenotype (%) [9]: 2% | Population Mitotic Cells (%) [9]: 38% | Population Normal (%) [9]: 83% | Population Pyknosed Nuclei (%) [9]: 12% | Population Tubulin-Different-Phenotype (%) [9]: 34% | Total Cell Count [9]: 170 | Population Apoptotic (%) [10]: 40% | Population Fragmented Nuclei (%) [10]: 28% | Population Healthy Nuclei (%) [10]: 64% | Population Hoechst High Intensity Objects (%) [10]: 10% | Population Membrane Permeable-Phenotype (%) [10]: 18% | Population Mitochondria Different-Phenotype (%) [10]: 0% | Population Mitotic Cells (%) [10]: 60% | Population Normal (%) [10]: 89% | Population Pyknosed Nuclei (%) [10]: 6% | Population Tubulin-Different-Phenotype (%) [10]: 32% | Total Cell Count [10]: 86 | Population Apoptotic (%) [11]: 87% | Population Fragmented Nuclei (%) [11]: 41% | Population Healthy Nuclei (%) [11]: 53% | Population Hoechst High Intensity Objects (%) [11]: 31% | Population Membrane Permeable-Phenotype (%) [11]: 16% | Population Mitochondria Different-Phenotype (%) [11]: 9% | Population Mitotic Cells (%) [11]: 12% | Population Normal (%) [11]: 68% | Population Pyknosed Nuclei (%) [11]: 4% | Population Tubulin-Different-Phenotype (%) [11]: 68% | Total Cell Count [11]: 260 | Population Apoptotic (%) [12]: 0% | Population Fragmented Nuclei (%) [12]: 34% | Population Healthy Nuclei (%) [12]: 64% | Population Hoechst High Intensity Objects (%) [12]: 23% | Population Membrane Permeable-Phenotype (%) [12]: 13% | Population Mitochondria Different-Phenotype (%) [12]: 5% | Population Mitotic Cells (%) [12]: 100% | Population Normal (%) [12]: 76% | Population Pyknosed Nuclei (%) [12]: 1% | Population Tubulin-Different-Phenotype (%) [12]: 86% | Total Cell Count [12]: 176

COc1ccc(-c2ccc3c(N4CCOCC4)nc(N4C[C@@H](C)O[C@@H](C)C4)nc3n2)cc1CO [Ku-0063794]
Population Apoptotic (%) [1]: 72% | Population Fragmented Nuclei (%) [1]: 30% | Population Healthy Nuclei (%) [1]: 52% | Population Hoechst High Intensity Objects (%) [1]: 16% | Population Membrane Permeable-Phenotype (%) [1]: 5% | Population Mitochondria Different-Phenotype (%) [1]: 1% | Population Mitotic Cells (%) [1]: 27% | Population Normal (%) [1]: 83% | Population Pyknosed Nuclei (%) [1]: 16% | Population Tubulin-Different-Phenotype (%) [1]: 3% | Total Cell Count [1]: 281 | Population Apoptotic (%) [2]: 33% | Population Fragmented Nuclei (%) [2]: 61% | Population Healthy Nuclei (%) [2]: 30% | Population Hoechst High Intensity Objects (%) [2]: 35% | Population Membrane Permeable-Phenotype (%) [2]: 17% | Population Mitochondria Different-Phenotype (%) [2]: 13% | Population Mitotic Cells (%) [2]: 66% | Population Normal (%) [2]: 64% | Population Pyknosed Nuclei (%) [2]: 8% | Population Tubulin-Different-Phenotype (%) [2]: 17% | Total Cell Count [2]: 116 | Population Apoptotic (%) [3]: 77% | Population Fragmented Nuclei (%) [3]: 72% | Population Healthy Nuclei (%) [3]: 20% | Population Hoechst High Intensity Objects (%) [3]: 63% | Population Membrane Permeable-Phenotype (%) [3]: 14% | Population Mitochondria Different-Phenotype (%) [3]: 3% | Population Mitotic Cells (%) [3]: 22% | Population Normal (%) [3]: 36% | Population Pyknosed Nuclei (%) [3]: 6% | Population Tubulin-Different-Phenotype (%) [3]: 7% | Total Cell Count [3]: 736 | Population Apoptotic (%) [4]: 0% | Population Fragmented Nuclei (%) [4]: 82% | Population Healthy Nuclei (%) [4]: 17% | Population Hoechst High Intensity Objects (%) [4]: 66% | Population Membrane Permeable-Phenotype (%) [4]: 42% | Population Mitochondria Different-Phenotype (%) [4]: 42% | Population Mitotic Cells (%) [4]: 0% | Population Normal (%) [4]: 33% | Population Pyknosed Nuclei (%) [4]: 0% | Population Tubulin-Different-Phenotype (%) [4]: 28% | Total Cell Count [4]: 244 | Population Apoptotic (%) [5]: 67% | Population Fragmented Nuclei (%) [5]: 33% | Population Healthy Nuclei (%) [5]: 54% | Population Hoechst High Intensity Objects (%) [5]: 18% | Population Membrane Permeable-Phenotype (%) [5]: 7% | Population Mitochondria Different-Phenotype (%) [5]: 2% | Population Mitotic Cells (%) [5]: 32% | Population Normal (%) [5]: 81% | Population Pyknosed Nuclei (%) [5]: 11% | Population Tubulin-Different-Phenotype (%) [5]: 3% | Total Cell Count [5]: 290 | Population Apoptotic (%) [6]: 80% | Population Fragmented Nuclei (%) [6]: 65% | Population Healthy Nuclei (%) [6]: 28% | Population Hoechst High Intensity Objects (%) [6]: 25% | Population Membrane Permeable-Phenotype (%) [6]: 9% | Population Mitochondria Different-Phenotype (%) [6]: 13% | Population Mitotic Cells (%) [6]: 20% | Population Normal (%) [6]: 74% | Population Pyknosed Nuclei (%) [6]: 6% | Population Tubulin-Different-Phenotype (%) [6]: 13% | Total Cell Count [6]: 105 | Population Apoptotic (%) [7]: 59% | Population Fragmented Nuclei (%) [7]: 72% | Population Healthy Nuclei (%) [7]: 21% | Population Hoechst High Intensity Objects (%) [7]: 58% | Population Membrane Permeable-Phenotype (%) [7]: 10% | Population Mitochondria Different-Phenotype (%) [7]: 0% | Population Mitotic Cells (%) [7]: 40% | Population Normal (%) [7]: 41% | Population Pyknosed Nuclei (%) [7]: 6% | Population Tubulin-Different-Phenotype (%) [7]: 7% | Total Cell Count [7]: 790 | Population Apoptotic (%) [8]: 100% | Population Fragmented Nuclei (%) [8]: 78% | Population Healthy Nuclei (%) [8]: 20% | Population Hoechst High Intensity Objects (%) [8]: 70% | Population Membrane Permeable-Phenotype (%) [8]: 28% | Population Mitochondria Different-Phenotype (%) [8]: 21% | Population Mitotic Cells (%) [8]: 0% | Population Normal (%) [8]: 29% | Population Pyknosed Nuclei (%) [8]: 1% | Population Tubulin-Different-Phenotype (%) [8]: 21% | Total Cell Count [8]: 241
